# TAAR1 ag = human TAAR1 agonists, primary screen, Fluo-8 calcium fluorescence, CHO RD-HGA16 cells; vehicle wells 0%, saturating PEA agonist 100%; activation, % at 3 µM; actives 0.99% (n = 360,000); AID 624467, 2012;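 active = activation above the mean activation of all test compounds in the run plus 3 SD, cut at about 38% in these data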
# Target sequence (Q96RJ0 whole entry, looked up): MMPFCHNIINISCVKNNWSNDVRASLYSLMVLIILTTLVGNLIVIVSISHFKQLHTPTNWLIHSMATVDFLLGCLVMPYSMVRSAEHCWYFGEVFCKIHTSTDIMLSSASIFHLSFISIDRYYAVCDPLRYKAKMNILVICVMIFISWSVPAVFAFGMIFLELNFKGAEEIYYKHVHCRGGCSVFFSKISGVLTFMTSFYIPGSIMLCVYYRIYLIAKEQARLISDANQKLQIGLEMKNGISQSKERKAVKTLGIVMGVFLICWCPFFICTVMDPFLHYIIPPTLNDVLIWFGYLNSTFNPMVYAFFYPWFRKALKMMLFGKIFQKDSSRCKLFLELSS
#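 test system = CHO RD-HGA16 cells carrying human TAAR1 plus Gα16 | schedule = 17-24 h seeding, 75 min 37 °C dye, 30 min RT | compound dosing = 3 µM single concentration | control set = DMSO and PEA EC100 | replicates = n 1 | signal = Fluo-8 fluorescence, 5 s baseline then 140 s kinetic read | measure = percent activation vs PEA EC100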
# M1 PAM = human M1 muscarinic receptor positive allosteric modulators, primary screen, CHO-K1 cells, Fluo-8 calcium fluorescence, 1536-well. CHO-K1 hM1, ACh EC20; 0% = ACh EC20, 100% = maximal ACh. actives 0.088% (n = 360,000). activation, % at 3 µM; in the data active = activation above about 19%, passing the limit was not always enough
# HTR2A ag = mouse Htr2a agonists via beta-arrestin recruitment, primary screen, cell-based, luminescence; 5-hydroxytryptamine receptor 2A (Mus musculus), P35363; CHO-K1 mHTR2A beta-arrestin complementation; percent of 30 µM serotonin response; activation, % at 7.6 µM; actives 0.66% (n = 360,000); AID 624169, 2012;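 active = activation above a run cutoff, the mean activation of all tested compounds plus 3 SD, cut at about 14% in these data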;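 also: 0% = plate median of compound wells and 100% = 30 µM serotonin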
# CHRM1 agonist = human M1 muscarinic receptor agonists, primary screen, Fluo-8 calcium fluorescence, CHO-K1 cells, HTS. Muscarinic acetylcholine receptor M1 (Homo sapiens), P11229. CHO-K1 hM1, agonist mode; 0% DMSO, 100% acetylcholine EC100. activation, % at 3 µM. actives 0.33% (n = 360,000). AID 588814, 2011;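 active = activation above the run's mean compound activation plus 3 SD, cut at about 16% in these data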;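 also: peak over basal fluorescence ratio within a 140 s kinetic read after compound addition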
# TAAR1 antag = human TAAR1 antagonists, primary screen, Fluo-8 calcium fluorescence, CHO RD-HGA16 cells; Trace amine-associated receptor 1 (Homo sapiens), Q96RJ0; antagonist; inhibition, % at 3 µM; actives 1.5% (n = 360,000);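 active = inhibition above a per-plate cutoff, the mean inhibition of test compounds on that plate plus 3 SD, cut at about 49% in these data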;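 also: 0% = DMSO plus EC80 beta-PEA response and 100% = DMSO alone without agonist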
#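 Assay system: RD-HGA16 CHO cells with stable hTAAR1 and Gα16 / Reagent: EC80 β-phenethylamine stimulus / Doses: 3 µM, single point / Timing: dye loading 75 min at 37 °C, then 30 min room temperature / Measured by: Fluo-8 intracellular calcium dye fluorescence, real-time kinetic reads / Controls: vehicle wells and EC80 agonist wells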
# CHRM1 antagonist = human M1 muscarinic receptor antagonists, primary screen, CHO-K1 cells, Fluo-8 calcium fluorescence, 1536-well. Muscarinic acetylcholine receptor M1 (Homo sapiens), P11229. CHO-K1 hM1, ACh EC80 antagonist. inhibition, % at 3 µM. actives 1.3% (n = 360,000);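 active = percent inhibition above its own plate's cutoff, namely the mean of that plate's compound wells plus 3 SD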;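 also: peak over basal fluorescence ratio during 140 s after agonist addition; 0% = ACh EC80 plus DMSO and 100% = DMSO alone without agonist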
# Starred values were filed as active, the others as inactive; x = not tested or not shown. Hits are enriched below; roughly 3.9% of the tested compounds scored in any of these assays.
SMILES,TAAR1 ag,M1 PAM,HTR2A ag,CHRM1 agonist,TAAR1 antag,CHRM1 antagonist
CC(O)CNc1nc2ccccc2n1-c1ncnc2sc3c(c12)CCC3 (stereo not drawn),2,-5,18*,-3,22,11
COc1cc(C(C)=O)ccc1OCC(=O)Nc1ccc(C)c(S(=O)(=O)N2CCCCCC2)c1,18,-23,6,0,77*,37*
Cc1ccc(S(=O)(=O)N(C)C)cc1NC(=O)CCc1ccccc1,1,11,-4,-3,5,-10
O=C(C1CC(=O)N(c2ccc(Cl)cc2)C1)N1CCOCC1 (stereo not drawn),1,-6,14,-4,6,11
O=C1N=C(N2CCOCC2)S/C1=C/c1cc2c(cc1[N+](=O)[O-])OCO2,1,9,0,-3,-36,-6
O=C(NC(CC1=CCCCC1)c1ccc2ccccc2c1)C(F)(F)F (stereo not drawn),2,x,x,x,21,x
CCOc1ccc(OCCCC(=O)Nc2cc(Cl)ccc2-n2cncn2)cc1,15,-14,-1,-2,58*,19
CCOc1cc(CN2CCCC(N3CCc4ccccc4C3)C2)ccc1O (stereo not drawn),3,0,-2,-8,-5,-9
CN(C)CCNc1ccc(Cl)cc1[N+](=O)[O-],3,-25,-3,-8,-9,35*
Nc1nc(NCc2ccc(Cl)cc2)nc(NCCO)c1[N+](=O)[O-],45*,1,4,9,-30,14
CN(C)CC/C=C1/c2ccccc2COc2ccc(CC(=O)O)cc21,1,-9,-9,-9,9,-2
COc1ccccc1C(=O)C1CCCN(Cc2cccc3nccnc23)C1 (stereo not drawn),3,-19,-4,-4,-22,45*
COc1nccnc1NS(=O)(=O)c1ccc(NC(=O)c2ccc(F)cc2)cc1,3,29*,0,0,3,-23
CC(C)(C)OC(=O)N1CCC[C@@H]1C(=O)N1CCC[C@H]1C(=O)NCc1ccccc1,1,x,x,x,-15,x
C=CC[C@H](CC(=O)N(CCO)Cc1ccccc1)C(=O)N[C@H](COC(=O)[C@@H](CC=C)Cc1ccc(F)cc1)Cc1ccccc1,8,-3,-11,-2,52*,10
O=C(O)c1cn(Cc2ccccc2)c2ccccc2c1=O,0,-11,-4,82*,-4,62*
CCN(CC)CCNC(=O)c1ccc2c(=O)n(C3CCCC3)c(=S)[nH]c2c1,18,-24,-2,-7,-2,57*
O=C(CC1NCCc2ccccc21)Nc1ccc(Oc2ccccc2)cc1 (stereo not drawn),42*,1,2,-13,-2,1
CCOC(=O)c1ccc(N=C2SC(C(=O)Nc3ccc(C(=O)O)cc3)CC(=O)N2Cc2cccs2)cc1 (stereo not drawn),1,12,0,-2,15,-13
CON(C)C(=O)[C@H]1C[C@@H]2[C@H](C[C@@H](c3ccccc3)[C@H]1C)N(c1ccc(F)cc1)C(=O)N2CCCOc1ccccc1,0,x,x,x,3,x
COc1ccc(-c2oc(NC(=O)CCl)c(C#N)c2-c2ccc(OC)cc2)cc1,6,12,1,7,5,46*
Cc1cc(=O)n2nc(N3CCC(C(=O)NCCc4ccc(Cl)cc4)CC3)sc2n1,-1,-1,-2,-14,-26,-8
CC[N+](C)(CC)CCOC(=O)C1c2ccccc2Oc2ccccc21,0,-25,0,-7,-17,97*
COc1cccc(-c2ccc(NC(=O)C3CCCN(Cc4cnc(C)n4C)C3)cc2)c1 (stereo not drawn),4,-18,-7,-4,-3,28
CC(C)Cn1c(N)c(C(=O)COC(=O)c2c(O)c(Cl)cc(Cl)c2Cl)c(=O)n(C)c1=O,0,28*,9,4,-3,-21
SMILES,TAAR1 ag,M1 PAM,HTR2A ag,CHRM1 agonist,TAAR1 antag,CHRM1 antagonist
COC(=O)c1c(-c2cccnc2)csc1NC(=O)c1ccc2c(c1)OCO2,3,-2,3,-3,27,1
CC1CC(C)(C)N2C(=O)C3(Nc4ccccc4S3)c3cccc1c32 (stereo not drawn),x,1,-3,-3,x,1
Nn1c(SCC(=O)Nc2ccccc2F)nnc1C1CCCCC1,-1,12,4,-2,-7,-13
Cc1c(C(=O)OC(C)C(C)C[N+](C)(C)C)oc2ccccc12 (stereo not drawn),0,-24,2,-6,-2,99*
OCCCCNCc1ccc(OCc2ccc(Cl)cc2Cl)cc1,38*,-27,-7,-7,11,35*
Cc1cc(C)cc(NC(=S)NCC2CCCO2)c1 (stereo not drawn),8,-11,-1,-3,-7,12*
CCOC(=O)C1CCCCN1C(=O)CCn1nnnc1CN1CCOCC1 (stereo not drawn),1,-1,3,-3,-4,5
COc1ccc(-c2noc(CN3CCN(C(=O)c4cccs4)CC3)n2)c(OC)c1OC,2,4,2,-7,-19,-2
CC1=NNC(=O)/C1=C\c1cn(-c2ccccc2)nc1-c1ccccc1,31,-8,4,1,61*,33*
NC(=NCCc1ccc(Cl)cc1)NS(=O)(=O)c1ccccc1,3,1,-4,-1,-20,0
CCn1c2ccc(C)cc2c2nnc(SCCN3CCCCC3)nc21,-1,-20,-14,-11,-9,37*
Cc1ccc(Cl)cc1N1CCN(C(=O)C2CCN(S(=O)(=O)c3c(C)nn(C)c3C)CC2)CC1,36,-20,5,10,77*,22*
O=C(Nc1nnc(SCc2ccccn2)s1)C1CC(=O)N(c2ccc(F)cc2)C1 (stereo not drawn),2,1,-8,-2,13,25*
COc1nc2c(c(-c3cc(Br)cs3)c1C#N)Cc1ccccc1-2,10,9,9,-2,-17,0
O=C1c2ccccc2C(O)N1Cc1ccc2c(c1)OCO2 (stereo not drawn),6,-11,-4,0,-17,28*
COc1cc(C(=O)NNC(=S)NC(=O)c2ccc3c(c2)OCO3)cc(OC)c1OC,44*,1,1,8,-30,-4
COC(=O)[C@H](CC(C)C)NC(=O)c1cc2c(cn1)[nH]c1ccccc12,-1,8,-3,-2,5,-13
Cn1nc(C(F)(F)F)c(/C=N/OC(=O)c2ccccc2)c1SCc1ccccc1Cl,9,-21,-1,-5,21,41*

# Assay outcomes: PubChem, The Scripps Research Institute Molecular Screening Center
